Source: ChEMBL document CHEMBL3102741, “A novel 2,3-diphenyl-4H-pyrido[1,2-a]pyrimidin-4-one derivative inhibits endothelial cell dysfunction and smooth muscle cell proliferation/activation” (Eur J Med Chem, 2014)
Active and inactive are the calls of the source. No cut-off for these calls is given here.

Key:
HUVEC [1] = assay: Cytotoxicity against HUVEC assessed as cell viability up to 50 uM after 24 to 72 hrs by WST-1 assay; format: cell-based; details: human
Method in brief: (§1)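 HUVECs were exposed to compound (10, 25, 50 µM; 0.1% DMSO vehicle) for 24 h or 72 h. WST-1 premix was added for a further 2 h, and formazan absorbance was read at 450 nm as a measure of mitochondrial dehydrogenase activity. Three independent experiments, each with n = 6 replicates.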

HUVEC [2] = assay: Antiinflammatory activity in HUVEC assessed as inhibition of TNF-alpha-induced VCAM1 expression incubated for 1 hr prior to TNF-alpha challenge measured after overnight incubation by enzyme immunoassay method; format: functional, Homo sapiens
Method in brief: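 Confluent HUVECs in 96-well plates were pre-treated 1 h with compound (25 µM), then stimulated with TNF-α 10 ng/mL overnight. Cell-surface VCAM-1 was measured by cell-surface enzyme immunoassay. Three independent experiments, each with n = 8 replicates.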

[3] = molecular target: Matrix metalloproteinase-9 (Homo sapiens) (UniProt P14780); assay: Inhibition of PMA-induced MMP9 activity in HAoSMC at 25 uM after 24 hrs by gelatin zymography relative to control
Matrix metalloproteinase-9 (Homo sapiens), sequence (P14780 whole entry): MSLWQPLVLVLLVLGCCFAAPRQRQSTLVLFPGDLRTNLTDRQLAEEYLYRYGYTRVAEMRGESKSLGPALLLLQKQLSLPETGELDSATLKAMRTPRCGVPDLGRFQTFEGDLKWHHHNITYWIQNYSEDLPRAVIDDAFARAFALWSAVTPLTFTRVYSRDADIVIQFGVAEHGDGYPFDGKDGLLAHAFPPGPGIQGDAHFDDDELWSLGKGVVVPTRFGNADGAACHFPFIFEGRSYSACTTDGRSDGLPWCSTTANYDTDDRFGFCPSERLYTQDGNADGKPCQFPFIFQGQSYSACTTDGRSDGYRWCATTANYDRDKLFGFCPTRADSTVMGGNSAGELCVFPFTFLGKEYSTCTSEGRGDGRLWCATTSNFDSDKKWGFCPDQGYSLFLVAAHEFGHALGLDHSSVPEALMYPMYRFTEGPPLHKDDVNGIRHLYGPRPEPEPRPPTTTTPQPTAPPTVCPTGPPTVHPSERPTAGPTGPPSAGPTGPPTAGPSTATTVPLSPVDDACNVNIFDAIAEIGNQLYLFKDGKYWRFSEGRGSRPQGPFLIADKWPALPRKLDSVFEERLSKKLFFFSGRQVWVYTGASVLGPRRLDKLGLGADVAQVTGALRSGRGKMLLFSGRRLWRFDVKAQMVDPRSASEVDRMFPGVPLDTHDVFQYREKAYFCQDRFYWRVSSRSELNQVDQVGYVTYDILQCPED
Method in brief: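 HAoSMCs were treated with PMA 10 nM in serum-free medium, with or without compound (10, 25 µM), for 24 h. Conditioned medium ([…]) was run on 11% SDS-PAGE containing 0.1% gelatin at 125 V and 4 °C. Gels were washed in Triton X-100, incubated 24 h at 37 °C in Tris pH 7.5/CaCl2 buffer, and Coomassie-stained. Lysis bands were quantified by densitometry.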

Homo sapiens [4] = organism: Homo sapiens; assay: Inhibition of PDGF-BB-induced COX-2 protein expression in HAoSMC incubated for 1 hr prior to PDGF-BB challenge measured after overnight incubation by EIA assay relative to control; format: functional
Method in brief: (§2)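 Cells were pre-treated 1 h with compound, then stimulated overnight with PMA 10 nM, TNF-α 10 ng/mL (HUVECs) or PDGF-BB 20 ng/mL (HAoSMCs). Monolayers were fixed and permeabilized in cold acetone on ice for 2 min. They were probed with goat anti-COX-2 and then HRP anti-goat IgG, developed with TMB for 30 min, stopped with 0.18 M H2SO4, and read at 450 nm. Three experiments, n = 6 each.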

HUVEC [5] = assay: Effect on PMA-induced COX-2 mRNA expression in HUVEC at 1 to 25 uM incubated for 1 hr prior to PMA challenge measured after overnight incubation by RT-PCR analysis relative to control; format: ADME, cell-based; details: human
Method in brief: (§3)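 Confluent cells (HAoSMCs at passages 20–30, HUVECs up to fifth passage) were pre-treated 1 h with compound (1, 10, 25 µM) or 0.1% DMSO, then stimulated with PMA 10 nM, PDGF-BB 20 ng/mL or TNF-α 10 ng/mL overnight. Total RNA was extracted and RT-PCR run with GAPDH co-amplified. Bands were quantified by densitometry and normalized to GAPDH. Three determinations.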

Homo sapiens [6] = organism: Homo sapiens; assay: Inhibition of PMA-induced COX-2 mRNA expression in HAoSMC at 1 to 25 uM incubated for 1 hr prior to PMA challenge measured after overnight incubation by RT-PCR analysis relative to control; format: functional; method in brief: as §3
Homo sapiens [7] = organism: Homo sapiens; assay: Inhibition of PMA-induced COX-2 protein expression in HAoSMC at 1 to 25 uM incubated for 1 hr prior to PMA challenge measured after overnight incubation by EIA assay relative to control; format: functional; method in brief: as §2
HUVEC [8] = assay: Cytotoxicity against HUVEC assessed as inhibition of ECGF-induced cell growth at 1 to 25 uM incubated for 1 hr prior to ECGF challenge measured after 48 hrs by BrdU incorporation assay relative to control; format: cell-based; details: human
Method in brief: (§4)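 Cells at about 70% confluence were serum-starved overnight, pre-treated 1 h with compound (1–25 µM), then grown with or without PDGF-BB (HAoSMCs) or ECGF (HUVECs), each at 20 ng/mL, for 48 h. Cells were BrdU-labelled, fixed and immunostained, and absorbance was read at 450 nm. Three experiments, n = 8 each.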

HUVEC [9] = assay: Effect on TNF-alpha-induced COX-2 protein expression in HUVEC at 1 to 25 uM incubated for 1 hr prior to TNF-alpha challenge measured after overnight incubation by EIA assay relative to control; format: ADME, cell-based; details: human; method in brief: as §2
Homo sapiens [10] = organism: Homo sapiens; assay: Inhibition of PDGF-BB-induced COX-2 mRNA expression in HAoSMC at 1 to 25 uM incubated for 1 hr prior to PDGF-BB challenge measured after overnight incubation by RT-PCR analysis relative to control; format: functional; method in brief: as §3
HUVEC [11] = assay: Cytotoxicity against HUVEC at 1 to 25 uM after 48 hrs by BrdU incorporation assay relative to untreated control; details: human
HUVEC [12] = assay: Cytotoxicity against HUVEC assessed as cell viability at 10 to 50 uM after 24 to 72 hrs by WST-1 assay relative to untreated control; format: cell-based; details: human; method in brief: as §1
[13] = molecular target: T1, Prostaglandin G/H synthase 2 (Homo sapiens) (UniProt P35354); assay: Inhibition of COX2 in HAoSMC assessed as PMA-induced PGE2 production at 1 to 25 uM incubated for 1 hr prior to PMA challenge measured after overnight incubation by competitive enzyme immunoassay
T1 sequence (whole entry): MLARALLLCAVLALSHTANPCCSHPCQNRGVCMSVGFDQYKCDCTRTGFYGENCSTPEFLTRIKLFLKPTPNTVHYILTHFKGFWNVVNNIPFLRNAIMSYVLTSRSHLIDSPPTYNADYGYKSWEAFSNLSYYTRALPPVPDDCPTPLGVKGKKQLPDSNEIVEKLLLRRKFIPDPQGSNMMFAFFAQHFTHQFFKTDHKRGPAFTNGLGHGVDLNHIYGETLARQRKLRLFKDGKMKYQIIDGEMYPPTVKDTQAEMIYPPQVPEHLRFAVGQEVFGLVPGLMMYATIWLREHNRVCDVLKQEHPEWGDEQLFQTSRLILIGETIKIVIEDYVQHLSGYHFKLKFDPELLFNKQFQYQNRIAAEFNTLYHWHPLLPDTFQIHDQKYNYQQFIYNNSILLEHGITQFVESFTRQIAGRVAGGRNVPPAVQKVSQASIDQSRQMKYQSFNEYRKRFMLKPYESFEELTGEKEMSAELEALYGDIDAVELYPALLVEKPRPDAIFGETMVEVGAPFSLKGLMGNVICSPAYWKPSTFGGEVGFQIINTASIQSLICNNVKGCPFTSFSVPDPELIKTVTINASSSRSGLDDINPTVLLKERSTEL
Method in brief: (§5)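 Cells were pre-treated 1 h with compound (1–25 µM), then stimulated overnight with PMA 10 nM (HAoSMCs) or TNF-α 10 ng/mL (HUVECs). Conditioned medium was centrifuged, and PGE2 and PGI2 (as 6-keto-PGF1α) were measured by competitive EIA in pg/mL. Three independent experiments in duplicate.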

[14] = molecular target: T1, Prostaglandin G/H synthase 2 (Homo sapiens); assay: Inhibition of COX2 in HUVEC assessed as TNF-alpha-induced PGI2 production at 1 to 25 uM incubated for 1 hr prior to TNF-alpha challenge measured after overnight incubation by competitive enzyme immunoassay; method in brief: as §5
[15] = molecular target: T1, Prostaglandin G/H synthase 2 (Homo sapiens); assay: Inhibition of COX2 in HUVEC assessed as TNF-alpha-induced PGE2 production at 1 to 25 uM incubated for 1 hr prior to TNF-alpha challenge measured after overnight incubation by competitive enzyme immunoassay; method in brief: as §5
Homo sapiens [16] = organism: Homo sapiens; assay: Cytotoxicity against HAoSMC assessed as inhibition of PDGF-BB-induced cell growth incubated for 1 hr prior to PDGF-BB challenge measured after 48 hrs by BrdU incorporation assay; format: functional; method in brief: as §4
HUVEC [17] = assay: Effect on PMA-induced COX-2 protein expression in HUVEC at 1 to 25 uM incubated for 1 hr prior to PMA challenge measured after overnight incubation by EIA assay relative to control; format: ADME, cell-based; details: human; method in brief: as §2
HUVEC [18] = assay: Effect on TNF-alpha-induced COX-2 mRNA expression in HUVEC at 1 to 25 uM incubated for 1 hr prior to TNF-alpha challenge measured after overnight incubation by RT-PCR analysis relative to control; format: ADME, cell-based; details: human; method in brief: as §3
Homo sapiens [19] = organism: Homo sapiens; assay: Antiinflammatory activity in HAoSMC assessed as inhibition of PMA-induced MMP-9 mRNA expression at 10 to 25 uM incubated for 1 hr prior to PMA challenge measured after overnight incubation by RT-PCR analysis; format: functional; method in brief: as §3
HUVEC [20] = assay: Cytotoxicity against HUVEC assessed as cell detachment at 10 to 50 uM after 72 hrs by phase-contrast microscopy; format: cell-based; details: human
Method in brief: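 After 72 h of treatment with compound at concentrations up to 50 µM, HUVEC morphology was examined by phase-contrast microscopy.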

HUVEC [21] = assay: Antiinflammatory activity in HUVEC assessed as reduction in TNF-alpha-induced VCAM1 mRNA expression at 10 to 25 uM incubated for 1 hr prior to TNF-alpha challenge measured after 4 hrs by RT-PCR analysis relative to control; format: functional, cell-based; details: Homo sapiens
Method in brief: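 HUVECs were pre-treated 1 h with compound, then exposed to TNF-α 10 ng/mL for 4 h. Total RNA was extracted and VCAM-1 with GAPDH amplified by RT-PCR (VCAM-1 30 cycles, 55 °C annealing). Bands were quantified by densitometry and normalized to GAPDH. Mean ± SEM of three determinations.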

HUVEC [22] = assay: Cytotoxicity against HUVEC assessed as cell viability at 10 uM after 24 to 72 hrs by WST-1 assay relative to untreated control; format: cell-based; details: human
Method in brief: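 HUVECs (used up to fifth passage from primary culture) in 96-well plates exposed to compound for 24 h or 72 h, DMSO final ≤0.1% as vehicle; WST-1 premix added for further 2 h, absorbance at 450 nm; viability relative to untreated cells. Morphology also checked by phase-contrast microscopy. Mean of three independent experiments, each n = 6 replicates.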

| Structure (SMILES) | Activity (HUVEC [1]) | inhibition (INH) (HUVEC [2]) | Activity (HUVEC [12]) | Activity (HUVEC [20]) | other results |
| --- | --- | --- | --- | --- | --- |
| COc1ccc(-c2c(-c3ccccc3)nc3ccccn3c2=O)cc1 | Non-toxic | 12% |  |  |  |
| COc1ccc(-c2nc3ccccn3c(=O)c2-c2ccccc2)cc1 | Non-toxic | 8.9% |  |  |  |
| COc1ccc(-c2nc3ccccn3c(=O)c2-c2ccc(OC)cc2)cc1 | Non-toxic | 9.6% |  |  |  |
| COc1ccc(-c2c(-c3ccccc3)nc3ccccn3c2=O)cc1OC | Non-toxic | 12% |  |  |  |
| O=c1c(-c2ccccc2)c(-c2ccccc2)nc2ccccn12 | Non-toxic | 8.5% |  |  |  |
| COc1ccc(-c2nc3ccccn3c(=O)c2-c2ccccc2)cc1OC | Non-toxic | 37% | Non-toxic | Non-toxic | inhibition [3]: Active; inhibition (Homo sapiens [4]): Dose-dependent effect; Activity (HUVEC [5]): Non-toxic; inhibition (Homo sapiens [6]): Active; inhibition (Homo sapiens [7]): Active; Activity (HUVEC [8]): Non-toxic; Activity (HUVEC [9]): Non-toxic; inhibition (Homo sapiens [10]): Active; inhibition (HUVEC [2]; Homo sapiens): Dose-dependent effect; Activity (HUVEC [11]): Non-toxic; inhibition [13]: Active; inhibition [14]: inactive; inhibition [15]: inactive; inhibition (Homo sapiens [16]): Dose-dependent effect; Activity (HUVEC [17]): Non-toxic; Activity (HUVEC [18]): Non-toxic; inhibition (Homo sapiens [19]): Active; inhibition (HUVEC [21]): Active |
| COc1ccc(-c2nc3ccccn3c(=O)c2-c2ccc(OC)c(OC)c2)cc1 | Non-toxic | 15% |  |  |  |
| O=c1c(O)c(-c2ccc(O)c(O)c2)oc2cc(O)cc(O)c12 [QUERCETIN] |  |  | Toxic | Toxic | Activity (HUVEC [22]): Toxic |
| COc1ccc(-c2c(-c3ccc(OC)c(OC)c3)nc3ccccn3c2=O)cc1 | Non-toxic | 10.3% |  |  |  |
| O=c1cc(-c2ccc(O)cc2)oc2cc(O)cc(O)c12 [APIGENIN] |  |  | Toxic | Toxic | Activity (HUVEC [22]): Toxic |
